Measurements reported in PMC4505548 (Organic & biomolecular chemistry, 2008).

molecular target: Neisseria meningitidis CSS (NmCSS), CMP-sialic acid synthetase (Neisseria meningitidis, UniProt P0A0Z8); assay: capillary electrophoresis UV assay of CMP-Neu5Ac formation; format: biochemical; conditions: 1000 µM; 1 mM CTP, 1 mM Neu5Ac, 20 mM MgCl2, Tris-HCl pH 8.5, 37 °C, 15 min
Outline: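 Purified recombinant NmCSS (1.25 ng) in 200 mM Tris-HCl pH 8.5 with CTP, Neu5Ac and MgCl2, reacted with test compound at 1 mM for 15 min at 37 °C. Stopped with 10% SDS on ice (final 1% SDS). CMP-Neu5Ac measured by capillary electrophoresis with UV detection. Percent conversion calculated from a UV response standard curve of CTP and CMP-Neu5Ac.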

Sequence of Neisseria meningitidis CSS (NmCSS), CMP-sialic acid synthetase (P0A0Z8 whole entry): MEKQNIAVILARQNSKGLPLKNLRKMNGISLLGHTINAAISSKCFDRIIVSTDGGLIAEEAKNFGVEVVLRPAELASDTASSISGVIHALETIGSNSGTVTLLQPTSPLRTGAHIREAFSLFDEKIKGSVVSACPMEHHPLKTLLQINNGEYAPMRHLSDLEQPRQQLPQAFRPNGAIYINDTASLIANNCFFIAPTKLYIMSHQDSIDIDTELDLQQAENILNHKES

Substance | % Inhibition [%]
Saturated sulfo-CDP [compound 12] | 55 ± 4
Saturated sulfo-UDP [compound 22] | 35 ± 2
Sulfo-CDP [compound 5] | 47 ± 2
Sulfo-CTP [compound 4] | 39 ± 2
Sulfo-UTP [compound 19] | 33 ± 5
